Source: ChEMBL document CHEMBL3734686, “Synthesis, Photophysical Properties, and Biological Evaluation of trans-Bisthioglycosylated Tetrakis(fluorophenyl)chlorin for Photodynamic Therapy” (J Med Chem, 2015)
The source made the active and inactive calls.

What was measured:
4T1 [1] = test: Drug uptake in mouse 4T1 cells implanted in BALB/c mouse assessed per gram of tissue at 0.18 mg/kg, ip after 72 hrs by HPLC-based fluorescence analysis; assay type: ADME, organism-based; settings: in vivo
Summary of the method: (§1)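 Female BALB/c mice with 4T1 cells (1 × 10^6 in HBSS) implanted in left rear thigh; single i.p. dose, 7 in ethanol/PEG400/H2O (2/3/5) with 0.1% DMSO, mono-L-aspartyl chlorin e6 in saline; kept dark until sacrifice. Tissues washed, frozen, homogenized in CH3OH/DMSO/H2O (32/8/1), centrifuged 2300×g; supernatant analysed by HPLC with fluorescence detection; three animals per time point.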

4T1 [2] = test: Antitumor activity against mouse 4T1 cells implanted in BALB/c mouse at 0.18 mg/kg, ip assessed as tumor growth inhibition administered for 48 hrs followed by irradiation at 40 mW/cm2 for 20.1 mins measured after 5 days by Vernier calipers; assay type: functional, organism-based
Summary of the method: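 Female BALB/c mice carried 4T1 thigh tumours (1 × 10^6 cells) of 50–60 mm3. They were dosed i.p. at 250–31.25 nmol·kg−1 in ethanol/PEG400/H2O (2/3/5) containing 0.1% DMSO and kept dark. At 48 h the tumour was irradiated with a 100-W halogen lamp at 40 mW·cm−2 for 20.1 min. Tumour size was measured daily by caliper as length × width²/2 and normalised to day 0.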

4T1 [3] = test: Induction of necrosis in mouse 4T1 cells implanted in BALB/c mouse at 5 mg/kg, ip irradiated at 48 J/cm2 measured at 1 day post PDT by […]-based fluorescence microscopic analysis; assay type: functional, organism-based; settings: 0.18 mg/kg, in the assay text read “0.18 mg/kg” for “5 mg/kg”
Summary of the method: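 Skin-plus-tumor slides from 4T1-bearing mice 1 day after PDT; proteinase K treatment, then dual apoptosis/necrosis detection reagent at room temperature in dark, washed in PBS, examined by fluorescence microscopy.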

4T1 [4] = test: Potency index, ratio of compound antitumor activity to mono-L-aspartyl chlorin e6 antitumor activity against mouse 4T1 cells implanted in ip dosed BALB/c mouse; assay type: functional
[5] = Photocytotoxicity against mouse B16-F1 cells assessed as cell survival preincubated for 24 hrs followed by irradiation at 16 J/cm2 measured at 24 hrs by WST-8 assay; assay type: functional, cell-based; settings: B16-F1, light or radiation study
Summary of the method: (§2)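 Cells (5 × 10^3/well) in DMEM with 10% FCS, 24 h at 37°C, 5% CO2; photosensitizer 1–50000 nM (1% DMSO final) for 24 h, washed, fresh medium. Irradiated with 100-W halogen lamp through λ>500 nm or λ>600 nm cutoff filter to 16 J·cm−2; WST-8 absorbance at 450 nm 24 h later, survival normalized to no-drug wells.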

[6] = Photocytotoxicity against rat RGK1 cells assessed as cell survival preincubated for 24 hrs followed by irradiation at 16 J/cm2 measured at 24 hrs by WST-8 assay; assay type: functional, cell-based; settings: RGK1, light or radiation study; summary of the method: as §2
[7] = Photocytotoxicity against human U87 cells assessed as cell survival preincubated for 24 hrs followed by irradiation at 16 J/cm2 measured at 24 hrs by WST-8 assay; assay type: functional, cell-based, U-87MG ATCC; settings: U-87 MG, light or radiation study; summary of the method: as §2
Lung [8] = test: Drug uptake in BALB/c mouse lung implanted with mouse 4T1 cells assessed per gram of tissue at 0.18 mg/kg, ip after 6 hrs by HPLC-based fluorescence analysis; assay type: ADME, organism-based; settings: in vivo
Summary of the method: (§3)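 Female BALB/c mice bearing 4T1 thigh tumours received an i.p. dose in ethanol/PEG400/H2O (2/3/5) with 0.1% DMSO, or in saline, and were kept dark until killed. Tissues were weighed (100 mg), homogenised in CH3OH/DMSO/H2O (32/8/1) and centrifuged twice at 2300×g at 4°C. Supernatants were analysed by HPLC with fluorescence detection (λex 404/λem 654 nm or λex 400/λem 666 nm). n = 3 per time point.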

[9] = Drug uptake in BALB/c mouse small intestine implanted with mouse 4T1 cells assessed per gram of tissue at 0.18 mg/kg, ip after 6 hrs by HPLC-based fluorescence analysis; assay type: ADME, organism-based; settings: in vivo; summary of the method: as §1
Kidney [10] = test: Drug uptake in BALB/c mouse kidney implanted with mouse 4T1 cells assessed per gram of tissue at 0.18 mg/kg, ip after 6 hrs by HPLC-based fluorescence analysis; assay type: ADME, organism-based; settings: in vivo; summary of the method: as §3
Spleen [11] = test: Drug uptake in BALB/c mouse spleen implanted with mouse 4T1 cells assessed per gram of tissue at 0.18 mg/kg, ip after 6 hrs by HPLC-based fluorescence analysis; assay type: ADME, organism-based; settings: in vivo; summary of the method: as §1
Muscle tissue = test: Drug uptake in BALB/c mouse muscle implanted with mouse 4T1 cells assessed per gram of tissue at 0.18 mg/kg, ip after 6 hrs by HPLC-based fluorescence analysis; assay type: ADME, organism-based; settings: in vivo; summary of the method: as §3
Lung [12] = test: Drug uptake in BALB/c mouse lung implanted with mouse 4T1 cells assessed per gram of tissue at 0.18 mg/kg, ip after 12 hrs by HPLC-based fluorescence analysis; assay type: ADME, organism-based; settings: in vivo; summary of the method: as §3
Heart = test: Drug uptake in BALB/c mouse heart implanted with mouse 4T1 cells assessed per gram of tissue at 0.18 mg/kg, ip after 12 hrs by HPLC-based fluorescence analysis; assay type: ADME, organism-based; settings: in vivo; summary of the method: as §3
Stomach [13] = test: Drug uptake in BALB/c mouse stomach implanted with mouse 4T1 cells assessed per gram of tissue at 0.18 mg/kg, ip after 12 hrs by HPLC-based fluorescence analysis; assay type: ADME, organism-based; settings: in vivo; summary of the method: as §1
Liver = test: Drug uptake in BALB/c mouse liver implanted with mouse 4T1 cells assessed per gram of tissue at 0.18 mg/kg, ip after 12 hrs by HPLC-based fluorescence analysis; assay type: ADME, organism-based; settings: in vivo; summary of the method: as §3
Spleen [14] = test: Drug uptake in BALB/c mouse spleen implanted with mouse 4T1 cells assessed per gram of tissue at 0.18 mg/kg, ip after 12 hrs by HPLC-based fluorescence analysis; assay type: ADME, organism-based; settings: in vivo; summary of the method: as §1
Lung [15] = test: Drug uptake in BALB/c mouse lung implanted with mouse 4T1 cells assessed per gram of tissue at 0.18 mg/kg, ip after 24 hrs by HPLC-based fluorescence analysis; assay type: ADME, organism-based; settings: in vivo; summary of the method: as §3
Stomach [16] = test: Drug uptake in BALB/c mouse stomach implanted with mouse 4T1 cells assessed per gram of tissue at 0.18 mg/kg, ip after 24 hrs by HPLC-based fluorescence analysis; assay type: ADME, organism-based; settings: in vivo; summary of the method: as §1
Kidney [17] = test: Drug uptake in BALB/c mouse kidney implanted with mouse 4T1 cells assessed per gram of tissue at 0.18 mg/kg, ip after 24 hrs by HPLC-based fluorescence analysis; assay type: ADME, organism-based; settings: in vivo; summary of the method: as §3
Spleen [18] = test: Drug uptake in BALB/c mouse spleen implanted with mouse 4T1 cells assessed per gram of tissue at 0.18 mg/kg, ip after 24 hrs by HPLC-based fluorescence analysis; assay type: ADME, organism-based; settings: in vivo; summary of the method: as §1
Urinary bladder [19] = test: Drug uptake in BALB/c mouse bladder implanted with mouse 4T1 cells assessed per gram of tissue at 0.18 mg/kg, ip after 24 hrs by HPLC-based fluorescence analysis; assay type: ADME, organism-based; settings: in vivo; summary of the method: as §3
Urinary bladder [20] = test: Drug uptake in BALB/c mouse bladder implanted with mouse 4T1 cells assessed per gram of tissue at 0.18 mg/kg, ip after 48 hrs by HPLC-based fluorescence analysis; assay type: ADME, organism-based; settings: in vivo; summary of the method: as §3
4T1 [21] = test: Drug uptake in mouse 4T1 cells implanted in BALB/c mouse assessed per gram of tissue at 0.18 mg/kg, ip after 48 hrs by HPLC-based fluorescence analysis; assay type: ADME, organism-based; settings: in vivo; summary of the method: as §1
[22] = Ratio of drug level in tumor to skin in BALB/c mouse implanted with mouse 4T1 cells ip after 24 hrs; settings: in vivo

Drug uptake (4T1 [1]): 1.8 ng/g | Drug uptake (Lung [8]): 70 ng/g | Drug uptake [9]: 90 ng | Drug uptake (Kidney [10]): 38 ng | Drug uptake (Spleen [11]): 90 ng/g | Drug uptake (Muscle tissue): 2.2 ng | Drug uptake (Lung [12]): 30 ng | Drug uptake (Heart): 6 ng/g | Drug uptake (Stomach [13]): 20 ng/g | Drug uptake (Liver): 60 ng/g | Drug uptake (Spleen [14]): 55 ng | Drug uptake (Lung [15]): 29 ng/g | Drug uptake (Stomach [16]): 31 ng/g | Drug uptake (Kidney [17]): 18 ng | Drug uptake (Spleen [18]): 58 ng | Drug uptake (Urinary bladder [19]): 77 ng | Drug uptake (Urinary bladder [20]): 3 ng/g | Drug uptake (4T1 [21]): 1.4 ng/g | Ratio [22]: 60
Compound: CN1CC2C3=N/C(=C(/c4c(F)c(F)c(S[C@@H]5O[C@H](CO)[C@@H](O)[C@H](O)[C@H]5O)c(F)c4F)C4=N/C(=C(/c5c(F)c(F)c(F)c(F)c5F)c5ccc([nH]5)/C(c5c(F)c(F)c(S[C@@H]6O[C@H](CO)[C@@H](O)[C@H](O)[C@H]6O)c(F)c5F)=C5/C=CC(=N5)C3c3c(F)c(F)c(F)c(F)c3F)C=C4)C2C1 (stereo not given in full)
Activity (4T1 [2]): Active | Activity (4T1 [3]): Active | Ratio (4T1 [4]): 250 | EC50 [5]: 0.5 nM | EC50 [6]: 1 nM | EC50 [7]: 0.1 nM
